Consider 58 sequences from the array DNA melting data of Ke et al. (doi:10.1101/2024.01.08.574731).

Series [1] is described as follows: folding enthalpy; higher = less favourable; fluorescence melt of hairpins on a sequencing array, two-state fit. The note with it: sodium 0.088 M. The procedure, abridged: (§1)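 Hairpins were imaged by Cy3 fluorescence on a sequenced MiSeq flow cell with annealed Cy3 and quencher oligos, in 50 mM Na-HEPES pH 8.0, 25 mM NaCl, in 2.5 °C steps up to 60 °C. Bootstrapped two-state fits of normalised signals gave melting temperature and folding enthalpy. Four replicates were combined by inverse variance, and fitted temperatures were raised by 9.35 °C to match UV melts.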

Series [2] can be described thus: melting temperature; fluorescence melt of hairpins on a sequencing array, two-state fit, raised by 9.35 °C to match UV melts. The note with it: sodium 0.088 M. The procedure, abridged: as §1

For the sequence GCGGATCGAAAGATGCGC (((.(((....))).))), the folding enthalpy in series [1] is -38.6 kcal/mol. Further, the Tm in series [2] turned out to be 66.3 °C.
Turning to GCGGATGCGAAAGCACGC (((..(((....)))))), in series [1], the folding enthalpy is -15.8 kcal/mol. The Tm in series [2] stood at 56.6 °C.
Turning to GCGGATGGAAACATCCAC (.(((((....))))).), the folding enthalpy in series [1] was -14.7 kcal/mol. In addition, the Tm in series [2] turned out to be 45.3 °C.
In the case of GCGGATGGAAACATCTGC ((.((((....)))).)), the folding enthalpy in series [1] is -47.5 kcal/mol. Further, the Tm in series [2] worked out at 54.4 °C.
The matching figures for GCGGCAGGAAACCGCCGC (((((.(....).))))): -30.6 kcal/mol and 69.3 °C.
The matching figures for GCGGCAGTCCGC ((((....)))): -23.7 kcal/mol and 59.7 °C.
Take GCGGCCACCCGC ((((....)))): in series [1], the folding enthalpy is -19.8 kcal/mol. Also, in series [2], the Tm turned out to be 59.5 °C.
The matching figures for GCGGCCGAAAGGCACCGC ((((((....)))..))): -16.8 kcal/mol and 56 °C.
Taken in the same sequence, the figures for GCGGCCGAAAGGCGACGC ((((((....)))..))) were -17.2 kcal/mol and 65.9 °C.
The matching figures for GCGGCCGAAAGGCGCCGC ((((((....)))..))): -14.9 kcal/mol and 62.8 °C.
As for GCGGCCGACCGC ((((....)))), the folding enthalpy in series [1] was -26.7 kcal/mol. Also, the Tm in series [2] came to 57.6 °C.
Take GCGGCCGGAAACAGCCGC (((((.(....).))))): the folding enthalpy in series [1] was -22.9 kcal/mol. Also, the Tm in series [2] was found to be 64.8 °C.
In the case of GCGGCGAACCGC ((((....)))), in series [1], the folding enthalpy was -18.9 kcal/mol. The Tm in series [2] worked out at 56.9 °C.
Taken in the same sequence, the figures for GCGGCGACCGC ((((...)))) were -16 kcal/mol and 55.8 °C.
The matching figures for GCGGCGCGAAAGCCACGC (((..((....))..))): -20.8 kcal/mol and 61.7 °C.
In the case of GCGGCGCGAAAGCTTCGC (((..((....))..))), the folding enthalpy in series [1] is -16.8 kcal/mol. The Tm in series [2] was 54.1 °C.
GCGGCGCTCCGC ((((....)))): the folding enthalpy in series [1] is -14.3 kcal/mol. For the same sequence, the Tm in series [2] was 63.4 °C.
Taken in the same sequence, the figures for GCGGCGGGAAACCACCGC ((((.((....)).)))) were -41.7 kcal/mol and 60.3 °C.
The matching figures for GCGGCGTCCGC ((((...)))): -14.7 kcal/mol and 59.9 °C.
With GCGGCTACCCGC ((((....)))), the folding enthalpy in series [1] is -22.2 kcal/mol. In addition, the Tm in series [2] was determined as 55.7 °C.
As to GCGGCTACGAAAGTACGC (((..(((....)))))), the folding enthalpy in series [1] was -21.6 kcal/mol. Moreover, in series [2], the Tm was found to be 47.6 °C.
Taken in the same sequence, the figures for GCGGCTGCCCGC ((((....)))) were -19.4 kcal/mol and 55 °C.
The matching figures for GCGGCTGGAAACAGCCAC (.(((((....))))).): -11.8 kcal/mol and 51.8 °C.
The matching figures for GCGGCTGGAAACAGTCGC (((.(((....))).))): -47.4 kcal/mol and 67.3 °C.
As to GCGGGAGCCCGC ((((....)))), the folding enthalpy in series [1] is -20 kcal/mol. In addition, in series [2], the Tm came out at 56 °C.
On to GCGGGAGCGAAAGCTCGC (((..(((....)))))), for which the folding enthalpy in series [1] was -10.9 kcal/mol. The Tm in series [2] is 55.8 °C.
Taken in the same sequence, the figures for GCGGGCGAAAGCCCCCGC ((((((....)))..))) were -11.2 kcal/mol and 52.1 °C.
The matching figures for GCGGGCGAAAGCCTCCGC ((((((....)))..))): -25.8 kcal/mol and 53.3 °C.
Taken in the same sequence, the figures for GCGGGCGCGAAAGCGCGC (((..(((....)))))) were -7.24 kcal/mol and 63 °C.
On to GCGGGGCGAAAGCATCGC (((..((....))..))), for which, in series [1], the folding enthalpy was -33.1 kcal/mol. Moreover, the Tm in series [2] was 65.2 °C.
The matching figures for GCGGGGCGAAAGCCATGC ((..(((....)))..)): -27.7 kcal/mol and 62.4 °C.
Taken in the same sequence, the figures for GCGGGGCGAAAGCCGGGC ((..(((....)))..)) were -14.8 kcal/mol and 56 °C.
Taken in the same sequence, the figures for GCGGGGCGAAAGCGCTGC ((.(.((....)).).)) were -35.9 kcal/mol and 66.4 °C.
For the sequence GCGGGGTCCCGC ((((....)))), the folding enthalpy in series [1] was -29.3 kcal/mol. In addition, the Tm in series [2] was 65.1 °C.
Taken in the same sequence, the figures for GCGGGTACCCGC ((((....)))) were -34.1 kcal/mol and 67.7 °C.
In the case of GCGGGTACGAAAGTACGC (((..(((....)))))), the folding enthalpy in series [1] is -13.8 kcal/mol. Further, the Tm in series [2] was 51.5 °C.
The matching figures for GCGGGTAGCCGC ((((....)))): -24.2 kcal/mol and 64 °C.
Taken in the same sequence, the figures for GCGGGTCCCCGC ((((....)))) were -23.5 kcal/mol and 66.8 °C.
Taken in the same sequence, the figures for GCGGGTCTCCGC ((((....)))) were -22.9 kcal/mol and 67.7 °C.
As for GCGGGTTCCCGC ((((....)))), the folding enthalpy in series [1] was -23.3 kcal/mol. The Tm in series [2] came out at 67.3 °C.
The matching figures for GCGGGTTGCCGC ((((....)))): -19.8 kcal/mol and 57.2 °C.
Taken in the same sequence, the figures for GCGGTAAACCGC ((((....)))) were -26.2 kcal/mol and 56 °C.
The matching figures for GCGGTAACGAAAGTTCGC (((..(((....)))))): -26.7 kcal/mol and 47.4 °C.
Take GCGGTAGACCGC ((((....)))): the folding enthalpy in series [1] was -25.7 kcal/mol. The Tm in series [2] was 60.8 °C.
The matching figures for GCGGTAGGAAACTACCAC (.(((((....))))).): -15.6 kcal/mol and 44.1 °C.
Taken in the same sequence, the figures for GCGGTATCCCGC ((((....)))) were -30.5 kcal/mol and 53.5 °C.
The matching figures for GCGGTCCCCGC ((((...)))): -18 kcal/mol and 67.5 °C.
In the case of GCGGTCCGCCGC ((((....)))), in series [1], the folding enthalpy is -19.7 kcal/mol. Further, the Tm in series [2] is 63.6 °C.
The matching figures for GCGGTCGAAAGACACCGC ((((((....)))..))): -24.4 kcal/mol and 53.3 °C.
The matching figures for GCGGTCGAAAGACAGCGC ((((((....)))..))): -27.7 kcal/mol and 69.2 °C.
Regarding GCGGTCGAAAGACTACGC ((((((....)))..))), in series [1], the folding enthalpy is -25.1 kcal/mol. Further, the Tm in series [2] came out at 54.3 °C.
The matching figures for GCGGTCGCCCGC ((((....)))): -18.6 kcal/mol and 56.7 °C.
Taken in the same sequence, the figures for GCGGTCGGAAACGATCGC (((.(((....))).))) were -34.8 kcal/mol and 67.3 °C.
The matching figures for GCGGTCTTCCGC ((((....)))): -23.6 kcal/mol and 59.1 °C.
With GCGGTGCCCCGC ((((....)))), the folding enthalpy in series [1] was -18.8 kcal/mol. For the same sequence, the Tm in series [2] worked out at 54.3 °C.
The matching figures for GCGGTGCGAAAGCAGTGC ((..(((....)))..)): -23.5 kcal/mol and 63.6 °C.
As to GCGGTGCGAAAGCATAGC ((..(((....)))..)), the folding enthalpy in series [1] was -25.4 kcal/mol. For the same sequence, the Tm in series [2] is 63.4 °C.
Turning to GCGGTGCGAAAGCCCGGC ((.(.((....)).).)), in series [1], the folding enthalpy was -12.4 kcal/mol. Moreover, the Tm in series [2] worked out at 61.7 °C.
